Assay results from different studies.
Lines come from different studies, so protocols differ.
NT5E: 5'-nucleotidase (NT5E, Homo sapiens, UniProt P21589)
Adra1b: Alpha-1B adrenergic receptor (Adra1b, Rattus norvegicus, UniProt P15823)
XDH: Xanthine dehydrogenase/oxidase (XDH, Bos taurus, UniProt P80457)

| SMILES | target | effect on | action | technique | tested at | inhibition |
| --- | --- | --- | --- | --- | --- | --- |
| Cc1cccc(NC(=O)c2sc3nc(C)cc(C)c3c2N)n1 | NT5E | enzyme activity | inhibitor | – | 10 µM | -21% |
| NC/C(=C\F)COc1cccc(Cn2c(=S)[nH]c(=O)c3[nH]cnc32)c1 | Adra1b | ligand displacement | – | radioligand | 10 µM | < 50% |
| N#Cc1c(C(F)(F)F)cc(-c2ccccc2)nc1SCC(=O)Nc1ccccc1 | NT5E | enzyme activity | inhibitor | – | 10 µM | 16% |
| O=C(NS(=O)(=O)c1ccccc1)c1cc2ccccc2n1Cc1ccc(C2CC2)c2ccccc12 | XDH | enzyme activity | inhibitor | absorbance | 10 µM | 2.49% |
| Cc1cc(O)c(-c2ccc([C@@H](C)CN(C)C)cc2)c2c1[nH]c(=O)c1sccc12 | Cyclin-dependent kinase 13 (CDK13, Homo sapiens, UniProt Q14004) | enzyme activity | inhibitor | – | 0.1 µM | -1.62% |
| COCCOCCOCCNC(=O)c1sc2nc(-c3ccccc3)cc(C(F)(F)F)c2c1N | NT5E | enzyme activity | inhibitor | – | 10 µM | -9% |
| O=C(O)/C=C/c1nccc2c3ccccc3n(Cc3ccc(Br)c4ccccc34)c12 | XDH | enzyme activity | inhibitor | absorbance | 10 µM | 17.8% |
| Oc1ncnc2[nH]ncc12 | XDH | enzyme activity | inhibitor | – | 25 µg/mL | > 90% |
| C#Cc1cc(-c2cc(Nc3nc(N[C@@H](C)c4ccc(F)cn4)ncc3Cl)n[nH]2)ccc1C=O | Mitogen-activated protein kinase kinase kinase kinase 5 (MAP4K5, Homo sapiens, UniProt Q9Y4K4) | enzyme activity | inhibitor | – | 0.2 µM | 92% |
| O=C(O[C@@H]1COC(=O)c2cc(O)c(O)c(O)c2-c2c(cc(O)c(O)c2O)C(=O)O[C@H]1[C@@H]1OC(=O)c2cc(O)c(O)c(O)c2-c2c(O)c(O)c(O)c3c2C(=O)O[C@H]1[C@@H]3O)c1cc(O)c(O)c(O)c1 | XDH | enzyme activity | inhibitor | – | 25 µg/mL | 29.8% |
| O=C(O)CCc1nccc2c3ccccc3n(Cc3ccc(Br)c4ccccc34)c12 | XDH | enzyme activity | inhibitor | absorbance | 10 µM | 16.4% |
| CCN1/C(=C/C(C)=O)Sc2ccc(F)cc21 | Adra1b | ligand displacement | – | radioligand | 10 µM | 4.13% |
